Data taken from ChEMBL document CHEMBL3259653, “Potent and selective inhibitors of human reticulocyte 12/15-lipoxygenase as anti-stroke therapies” (J Med Chem, 2014).
One block for each compound: values may come before it. Calls of active or inactive are those of the source. The calls are words filed in the database; no cut-off is given here.

Legend:
[1] = biological target: T1, Polyunsaturated fatty acid lipoxygenase ALOX15 (Mus musculus) (UniProt P39654); assay: Inhibition of 12/15-lipoxygenase in mouse HT22 cells assessed as protection against glutamate-induced cell death at 5 uM after 24 hrs by LDH release assay; assay type: cell-based; settings: HT-22
T1 sequence (whole entry): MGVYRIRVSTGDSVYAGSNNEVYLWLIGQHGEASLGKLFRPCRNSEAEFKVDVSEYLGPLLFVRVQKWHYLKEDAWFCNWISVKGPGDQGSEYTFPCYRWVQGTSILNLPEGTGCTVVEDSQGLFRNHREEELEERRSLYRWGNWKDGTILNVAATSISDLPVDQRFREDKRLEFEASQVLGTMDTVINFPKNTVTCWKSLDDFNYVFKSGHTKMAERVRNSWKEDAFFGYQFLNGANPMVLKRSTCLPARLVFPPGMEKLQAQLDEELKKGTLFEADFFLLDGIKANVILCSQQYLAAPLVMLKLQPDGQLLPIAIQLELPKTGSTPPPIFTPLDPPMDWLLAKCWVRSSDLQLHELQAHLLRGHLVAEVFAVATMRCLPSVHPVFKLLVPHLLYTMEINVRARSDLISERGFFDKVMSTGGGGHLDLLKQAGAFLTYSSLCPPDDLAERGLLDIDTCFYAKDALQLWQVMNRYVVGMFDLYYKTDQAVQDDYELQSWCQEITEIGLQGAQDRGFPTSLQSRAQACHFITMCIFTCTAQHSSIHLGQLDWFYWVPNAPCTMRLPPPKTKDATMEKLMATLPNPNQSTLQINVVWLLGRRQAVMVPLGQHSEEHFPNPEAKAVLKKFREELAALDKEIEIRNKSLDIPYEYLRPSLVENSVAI
Procedure, shortened: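 HT22 mouse hippocampal cells were grown in DMEM with 10% FBS and penicillin/streptomycin, seeded at 1 × 10^4 cells/well and treated 18 h later at 50–70% confluence. Medium was exchanged for fresh medium with 5 mM glutamate plus compound or DMSO (≤0.1% final). Death was scored as percent LDH released to the medium versus the cell extract, background-subtracted.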

[2] = biological target: T2, Prostaglandin G/H synthase 1 (Ovis aries) (UniProt P05979); assay: Inhibition of ovine COX-1 using arachidonic acid as substrate assessed as consumption of oxygen at 5 uM preincubated for 5 mins followed by substrate addition by oxygen electrode-based assay relative to control
T2 sequence (whole entry): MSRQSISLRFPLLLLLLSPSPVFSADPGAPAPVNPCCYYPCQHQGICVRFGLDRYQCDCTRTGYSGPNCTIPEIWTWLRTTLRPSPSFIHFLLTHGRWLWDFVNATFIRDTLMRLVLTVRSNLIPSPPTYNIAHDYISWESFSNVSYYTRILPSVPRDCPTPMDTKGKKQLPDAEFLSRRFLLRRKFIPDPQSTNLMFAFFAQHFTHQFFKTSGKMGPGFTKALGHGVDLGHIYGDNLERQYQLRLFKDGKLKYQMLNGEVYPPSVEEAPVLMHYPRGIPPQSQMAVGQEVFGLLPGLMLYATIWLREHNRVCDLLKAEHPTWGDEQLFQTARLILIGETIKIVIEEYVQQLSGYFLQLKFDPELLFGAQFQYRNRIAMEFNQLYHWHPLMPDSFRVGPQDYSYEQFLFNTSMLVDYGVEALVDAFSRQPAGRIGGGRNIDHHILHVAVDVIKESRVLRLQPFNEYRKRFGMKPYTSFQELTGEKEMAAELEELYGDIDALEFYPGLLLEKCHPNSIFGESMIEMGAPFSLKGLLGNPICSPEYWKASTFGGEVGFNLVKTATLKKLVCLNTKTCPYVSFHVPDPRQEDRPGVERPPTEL
Procedure, shortened: (§1)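 COX-1 or COX-2 (2–5 μg) in 0.1 M Tris-HCl pH 8.0 with 5 mM EDTA, 2 mM phenol and 1 μM hematin at 37 °C. Inhibitor was preincubated 5 min, then 100 μM arachidonic acid was added. Oxygen consumption was read on an oxygen electrode, and percent inhibition was calculated against a DMSO control, with indomethacin as positive control.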

[3] = biological target: T3, Prostaglandin G/H synthase 2 (Homo sapiens) (UniProt P35354); assay: Inhibition of human COX-2 using arachidonic acid as substrate assessed as consumption of oxygen at 5 uM preincubated for 5 mins followed by substrate addition by oxygen electrode-based assay relative to control; procedure, shortened: as §1
T3 sequence (whole entry): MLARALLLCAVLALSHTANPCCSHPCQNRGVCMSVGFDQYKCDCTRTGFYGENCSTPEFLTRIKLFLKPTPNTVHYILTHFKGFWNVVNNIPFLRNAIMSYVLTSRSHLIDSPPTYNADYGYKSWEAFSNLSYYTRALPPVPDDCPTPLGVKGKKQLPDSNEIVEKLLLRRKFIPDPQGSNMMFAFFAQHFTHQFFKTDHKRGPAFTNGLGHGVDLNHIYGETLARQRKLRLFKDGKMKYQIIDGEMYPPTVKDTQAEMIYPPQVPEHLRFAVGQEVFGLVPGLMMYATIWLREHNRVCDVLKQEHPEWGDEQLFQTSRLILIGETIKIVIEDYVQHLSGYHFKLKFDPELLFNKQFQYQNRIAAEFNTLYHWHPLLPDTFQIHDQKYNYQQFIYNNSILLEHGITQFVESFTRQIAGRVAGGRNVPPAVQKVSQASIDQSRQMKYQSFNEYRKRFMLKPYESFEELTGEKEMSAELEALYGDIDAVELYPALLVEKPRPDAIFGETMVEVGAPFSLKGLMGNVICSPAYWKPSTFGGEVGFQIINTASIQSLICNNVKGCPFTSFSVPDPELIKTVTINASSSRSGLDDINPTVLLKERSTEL

[4] = biological target: T4, Polyunsaturated fatty acid lipoxygenase ALOX15 (Homo sapiens, UniProt P16050); assay: Inhibition of recombinant N-terminal His6-tagged human reticulocyte 12/15-lipoxygenase using arachidonic acid as substrate by UV-vis spectrometric analysis
T4 sequence (P16050 whole entry): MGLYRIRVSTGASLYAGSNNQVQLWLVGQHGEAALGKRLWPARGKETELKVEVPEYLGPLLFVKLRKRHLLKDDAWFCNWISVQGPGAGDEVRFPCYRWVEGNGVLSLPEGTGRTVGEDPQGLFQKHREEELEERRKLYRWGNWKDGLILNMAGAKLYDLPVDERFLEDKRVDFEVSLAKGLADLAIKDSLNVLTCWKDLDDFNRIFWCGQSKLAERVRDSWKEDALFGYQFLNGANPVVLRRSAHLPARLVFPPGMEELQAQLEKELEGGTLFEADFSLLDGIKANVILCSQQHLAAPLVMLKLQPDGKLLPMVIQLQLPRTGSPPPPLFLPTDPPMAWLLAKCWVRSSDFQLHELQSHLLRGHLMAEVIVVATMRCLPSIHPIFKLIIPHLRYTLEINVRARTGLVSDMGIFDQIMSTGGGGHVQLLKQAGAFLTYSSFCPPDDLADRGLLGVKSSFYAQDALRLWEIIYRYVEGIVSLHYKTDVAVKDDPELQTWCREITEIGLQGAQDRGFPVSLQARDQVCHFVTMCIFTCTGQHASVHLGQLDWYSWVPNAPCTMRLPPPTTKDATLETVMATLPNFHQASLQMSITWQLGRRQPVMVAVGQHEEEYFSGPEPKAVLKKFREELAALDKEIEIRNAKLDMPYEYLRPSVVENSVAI

[5] = biological target: T5, Polyunsaturated fatty acid lipoxygenase ALOX15 (Homo sapiens) (UniProt P16050); assay: Inhibition of recombinant N-terminal His6-tagged human reticulocyte 12/15-lipoxygenase using arachidonic acid as substrate at 25 uM by UV-vis spectrometric analysis relative to control
T5 sequence (whole entry): T4 sequence (P16050 whole entry)
Procedure, shortened: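 His6-tagged human 12/15-LOX, Ni-NTA purified, at 40 nM in 25 mM HEPES pH 7.5 with 0.01% Triton X-100 and 10 μM arachidonic acid, in a stirred cuvette at 22 °C. Diene formation was followed at 234 nm, and percent inhibition at 25 μM inhibitor was calculated against the DMSO control rate.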

[6] = biological target: T6, Polyunsaturated fatty acid 5-lipoxygenase (Homo sapiens, UniProt P09917); assay: Inhibition of human 5-lipoxygenase using arachidonic acid as substrate by UV-vis spectrometric analysis
T6 sequence (P09917 whole entry): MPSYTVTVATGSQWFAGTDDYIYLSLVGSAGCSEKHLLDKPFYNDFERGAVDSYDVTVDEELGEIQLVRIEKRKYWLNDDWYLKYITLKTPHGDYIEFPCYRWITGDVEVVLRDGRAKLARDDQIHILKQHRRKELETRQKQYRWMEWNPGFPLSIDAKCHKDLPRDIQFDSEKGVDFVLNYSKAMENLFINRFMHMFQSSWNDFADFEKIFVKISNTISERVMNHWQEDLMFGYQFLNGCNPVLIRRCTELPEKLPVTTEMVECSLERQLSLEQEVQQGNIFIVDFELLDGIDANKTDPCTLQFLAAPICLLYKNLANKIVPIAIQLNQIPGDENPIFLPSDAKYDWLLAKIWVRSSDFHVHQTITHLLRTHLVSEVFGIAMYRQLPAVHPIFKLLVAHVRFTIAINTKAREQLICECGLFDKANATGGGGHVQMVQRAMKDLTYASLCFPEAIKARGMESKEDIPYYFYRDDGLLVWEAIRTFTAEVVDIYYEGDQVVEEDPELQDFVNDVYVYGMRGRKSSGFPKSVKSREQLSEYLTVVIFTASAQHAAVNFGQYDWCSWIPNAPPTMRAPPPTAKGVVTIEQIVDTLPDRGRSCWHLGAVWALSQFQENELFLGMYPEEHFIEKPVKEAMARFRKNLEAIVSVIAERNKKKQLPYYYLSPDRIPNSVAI

[7] = biological target: T7, Polyunsaturated fatty acid lipoxygenase ALOX15B (Homo sapiens, UniProt O15296); assay: Inhibition of N-terminal His6-tagged human epithelial 15-lipoxygenase-2 using arachidonic acid as substrate by UV-vis spectrometric analysis
T7 sequence (O15296 whole entry): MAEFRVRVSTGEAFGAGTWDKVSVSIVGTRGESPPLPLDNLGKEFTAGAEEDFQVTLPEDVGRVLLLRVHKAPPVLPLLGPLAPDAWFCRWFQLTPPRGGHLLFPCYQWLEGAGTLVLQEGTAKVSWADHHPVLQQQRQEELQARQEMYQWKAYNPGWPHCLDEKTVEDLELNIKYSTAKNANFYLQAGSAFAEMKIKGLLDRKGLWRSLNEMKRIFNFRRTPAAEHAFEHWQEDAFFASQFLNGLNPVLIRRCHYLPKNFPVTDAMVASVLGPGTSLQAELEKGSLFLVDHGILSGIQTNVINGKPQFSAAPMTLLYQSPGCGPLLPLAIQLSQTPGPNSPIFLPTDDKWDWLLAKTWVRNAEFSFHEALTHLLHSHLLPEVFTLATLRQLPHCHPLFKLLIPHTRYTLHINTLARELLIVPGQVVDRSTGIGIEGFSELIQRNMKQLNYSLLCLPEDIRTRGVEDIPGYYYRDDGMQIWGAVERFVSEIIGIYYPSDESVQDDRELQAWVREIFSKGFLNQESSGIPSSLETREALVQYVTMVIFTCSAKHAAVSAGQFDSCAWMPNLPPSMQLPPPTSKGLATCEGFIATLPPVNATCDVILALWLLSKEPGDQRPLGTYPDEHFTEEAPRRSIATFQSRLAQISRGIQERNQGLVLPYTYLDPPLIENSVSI

Structure (SMILES): CNc1oc(-c2ccc(-c3ccccc3)cc2)nc1C#N
- inhibition [1]: Active

Structure (SMILES): CNc1oc(-c2ccc(Cl)c(Cl)c2)nc1C#N
- inhibition [2]: < 10%
- inhibition [3]: < 10%

Structure (SMILES): CNc1nc(-c2cccc3ccccc23)ccc1C#N
- IC50 [4]: > 40 µM

Structure (SMILES): CNc1oc(-c2cccc(Cl)c2Cl)nc1C#N
- inhibition [2]: < 10%
- inhibition [3]: < 10%

Structure (SMILES): CNc1sc(-c2cccc3ccccc23)nc1C(=O)OC
- Imax [5]: < 50%

Structure (SMILES): CNc1oc(C2CCCC2)nc1C#N
- IC50 [4]: > 50 µM

Structure (SMILES): CNc1oc(-c2ccc3ccccc3c2)nc1C#N
- Imax [5]: < 50%

Structure (SMILES): CNc1nc(C#N)c(-c2cccc3ccccc23)o1
- IC50 [4]: > 40 µM
- inhibition [1]: inactive

Structure (SMILES): CNc1nnc(-c2cccc3ccccc23)s1
- IC50 [4]: > 40 µM

More lines, main results first:

- Imax [5]: < 50%
Structure (SMILES): CNc1oc(-c2cccc3cnccc23)nc1C#N

- IC50 [4]: > 30 µM
- Imax [5]: < 50%
Structure (SMILES): N#Cc1nc(-c2cccc3ccccc23)oc1Nc1ccccc1

- IC50 [4]: > 25 µM
Structure (SMILES): N#Cc1nc(-c2cccc3ccccc23)oc1NC1COC1

- IC50 [4]: > 40 µM
Structure (SMILES): N#Cc1nc(-c2cccc3ccccc23)oc1NC1CNC1
- inhibition [1]: Active

- IC50 [6]: > 50 µM
- IC50 [7]: > 50 µM
- inhibition [2]: < 10%
- inhibition [3]: < 10%
Structure (SMILES): CNc1sc(-c2cccc3ccccc23)nc1C#N

- IC50 [4]: > 40 µM
Structure (SMILES): CC(C)Nc1oc(-c2cccc3ccccc23)nc1C#N

- IC50 [4]: > 30 µM
- Imax [5]: < 50%
Structure (SMILES): N#Cc1nc(-c2cccc3ccccc23)oc1NCc1ccccc1

- IC50 [4]: > 40 µM
Structure (SMILES): CNc1oc(-c2cccc3ccccc23)nc1C(=O)OC
